# AF4-AF9 inh – inhibitors of AF4 peptide binding to AF9, primary screen, biochemical, AlphaScreen, biotin-AF4 peptide, FLAG-AF9, single point; inhibition, % at 10 µM; 0.47% of 350,000 active;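 active means every replicate reaching a set inhibition limit, whatever the replicate mean, cut at about 25% in these data; inconclusive means mean inhibition reaches that limit but some replicates miss it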;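 further: 0% = plate neutral control median and 100% = total signal loss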
# Target sequence (P42568 whole entry, looked up): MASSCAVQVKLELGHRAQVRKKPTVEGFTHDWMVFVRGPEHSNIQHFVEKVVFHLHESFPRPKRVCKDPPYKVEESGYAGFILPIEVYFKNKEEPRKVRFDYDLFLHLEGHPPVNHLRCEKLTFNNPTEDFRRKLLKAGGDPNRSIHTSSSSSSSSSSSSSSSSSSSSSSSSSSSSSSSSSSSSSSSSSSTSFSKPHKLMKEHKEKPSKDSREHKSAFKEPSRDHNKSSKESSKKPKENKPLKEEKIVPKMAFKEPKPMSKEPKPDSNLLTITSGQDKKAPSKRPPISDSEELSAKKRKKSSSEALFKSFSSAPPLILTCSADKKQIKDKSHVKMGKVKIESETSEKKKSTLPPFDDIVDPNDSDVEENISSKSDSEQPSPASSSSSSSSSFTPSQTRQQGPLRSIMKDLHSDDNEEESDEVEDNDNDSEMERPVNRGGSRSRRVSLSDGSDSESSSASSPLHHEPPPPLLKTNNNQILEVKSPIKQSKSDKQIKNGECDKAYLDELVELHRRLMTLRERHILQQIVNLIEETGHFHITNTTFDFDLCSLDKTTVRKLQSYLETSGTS
# S100A4 MyoIIA – inhibitors of S100A4-myosin IIA peptide binding, primary screen, biochemical, fluorescence polarization, TAMRA-MyoIIA peptide | inhibition, % at 10.7 µM | 0.14% of 360,000 active | AID 652163, 2013;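 active means mean inhibition of at least 70% across replicates, with every replicate also reaching that level; inconclusive means mean inhibition reaches 70% but some replicates fall short; inactive means mean inhibition below 70%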
# Target sequence (P26447 whole entry, looked up): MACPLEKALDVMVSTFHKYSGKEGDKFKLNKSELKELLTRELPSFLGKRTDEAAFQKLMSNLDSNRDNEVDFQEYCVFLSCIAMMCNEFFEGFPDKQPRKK
#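 Material: human S100A4 monomer with TAMRA-labelled myosin IIA peptide; buffer or medium: HEPES pH 7.2 with CaCl2, KCl, NaCl, DTT, Triton; compound dosing: one concentration per compound; schedule: 5 min incubation before reading; benchmarks: neutral control DMSO, positive control TFP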
# DENV2 CPE rescue – inhibitors of DENV2 cytopathic effect, primary screen, cell-based, plate reader, single concentration; AID 651640, 2012; 1.7% of 350,000 active; DENV2-infected cells, cytopathic effect rescue; CPE inhibition, % at 9.99 µM; in the data active means CPE inhibition above about 20%, passing the limit was not always enough; inconclusive means no clear call, values can overlap the other calls; tested in BHK-21 cells;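 further: 0% = median of neutral control wells and 100% = median of positive control wells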
# SIRT5 inh – SIRT5 desuccinylase inhibitors, primary screen, biochemical, fluorescence imaging, single point, set 5 | Purified SirT5, succinyl-peptide AMC, trypsin-coupled fluorescence | inhibition, % at 15 µM | 1.1% of 330,000 active | AID 652115, 2013; in the data active means inhibition above about 15%; inconclusive means no clear call, values can overlap the other calls
# CaV13 FRET inh – Disruptors of the CACNA1D IQ motif to Ca2+-dependent inactivation inhibitor domain association, primary screening, Förster resonance energy transfer in intact living …; HEK cells, CFP/YFP FRET ICDI-IQ, plate reader, 10 min; percent FRET-ratio fall versus neutral wells; inhibition, % at 12.3 µM; 0.098% of 340,000 active; AID 743397;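 active means mean replicate inhibition of at least 30% and at least 1% of replicates passing that level; inconclusive means only one of the two criteria is met; inactive means neither criterion is met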;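 further: 0% = median of the neutral control wells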
# * hit, by the source's call; ? = inconclusive; nt = no result given; ! = not active in a repeat. Sampled rows, rich in hits. Any-hit rate of the full collection: about 2.7%.
SMILES,AF4-AF9 inh,S100A4 MyoIIA,DENV2 CPE rescue,SIRT5 inh,CaV13 FRET inh
CC1=C(C#N)c2nc(N)c(C#N)c(C)c2/C1=C\c1ccc(OCC(=O)O)c(Cl)c1,2.1,-13.9,2.0,18.9*,-5.5
CCCCCCCCN1C(=O)[C@@H](CC(=O)N2CCCCC2)C[C@@]2(C(=O)OC)C1=C[C@H](C1CCCC1)O[C@@H]2C,-1.6,-4.0,10.3,nt,-4.0
O=C(C1CCOCC1)N1CC2(C1)[C@H](c1ccccc1)[C@@H](CO)N2Cc1ccc(Cl)cc1,-0.8,2.4,28.7*,1.0,nt
COc1cc(OC)c2ccc(=O)oc2c1C(CCN1CCCC(C)C1)c1ccc(N(C)C)cc1 (configuration not stated),21.8,1.6,7.7,nt,-5.1
CCN1CCN(C2=C(NS(=O)(=O)c3ccc(C)cc3)C(=O)c3ccccc3C2=O)CC1,13.7,9.0,1.6,0.6,-2.3
CC(C)(C)S(=O)(=O)N1Cc2cc(=O)n(Cc3ccccc3)c(CCO)c2[C@H]1CCO,1.2,-5.7,17.0,0.5,-2.8
COc1ccc(S(=O)(=O)N(C)C[C@H]2OCCCC[C@@H](C)Oc3ccc(NS(=O)(=O)c4ccc(C)cc4)cc3C(=O)N([C@H](C)CO)C[C@@H]2C)cc1,-0.7,7.0,-2.4,5.3,nt
CCOC(=O)Nc1ccc(S(=O)(=O)N2CCOCC2)cc1,nt,nt,nt,nt,-3.2
CN(C)CC#Cc1ccc([C@H]2[C@H](CO)N3CCCCN(C(=O)Nc4cc(F)ccc4F)C[C@@H]23)cc1,13.2,6.9,31.6*,-1.2,nt
C(=C\c1ccccc1)/C=N/N1CCN(Cc2ccccc2)CC1,44.0*,-4.6,3.5,-2.0,-2.4
Oc1cccc(C=NNc2ccccn2)c1,4.8,-2.4,0.6,-1.6,-6.0
O=C(Cc1ccccn1)N[C@H]1CC[C@@H](CCn2cc(-c3ccc(F)cc3)nn2)O[C@H]1CO,-3.3,14.1,-3.2,5.0,nt
C[C@H](CO)N1C[C@H](C)[C@H](CN(C)Cc2ccc(C(=O)Nc3ccccc3N)cc2)Oc2c(NC(=O)C3CC3)cccc2C1=O,2.1,0.5,3.8,8.5,nt
COc1ccc(S(=O)(=O)N(C)C[C@@H]2OCCCC[C@@H](C)Oc3ccc(NS(=O)(=O)c4ccc(C)cc4)cc3C(=O)N([C@H](C)CO)C[C@@H]2C)cc1,-2.3,-6.4,?,15.1*,nt
COc1ccc(N2CCN(C3CCCN(S(=O)(=O)c4ccccc4)C3)CC2)cc1 (configuration not stated),6.0,25.8,-6.0,-1.4,-2.7
CC(Oc1ccc(Cl)cc1Cl)C(=O)NCCCN1CCOCC1 (configuration not stated),0.1,-1.7,62.5*,1.9,-6.7
CCOC(=O)C1Nc2ccc(C(F)(F)F)cc2C2c3ccccc3CC12 (configuration not stated),0.9,-2.1,nt,nt,-5.9
C[C@@H]1CN([C@@H](C)CO)C(=O)c2cccc(NC(=O)C3CC3)c2O[C@@H]1CN(C)Cc1ccc(C(=O)Nc2ccccc2N)cc1,3.6,-11.3,-5.1,16.9*,nt
COc1ccc(CNC(=O)C[C@@H]2CC[C@H](NC(=O)c3cccc(F)c3)[C@@H](CO)O2)cc1,-0.5,6.2,-7.6,1.3,nt
C[C@H](NC(=O)C[C@@H]1C=C[C@@H](NC(=O)CN2CCOCC2)[C@@H](CO)O1)c1ccccc1,1.6,1.0,?,27.4*!,-7.0
CN(C)C(=O)c1ccc(-c2ccc3c(c2)[C@@H]2[C@@H](CCN2S(=O)(=O)c2ccccc2)[C@H](CO)N3)cc1,nt,nt,-0.5,nt,nt
C[C@@H]1CCCCO[C@@H](CN(C)S(=O)(=O)c2cn(C)cn2)[C@H](C)CN([C@@H](C)CO)C(=O)c2cc(NC(=O)C3CCCCC3)ccc2O1,-8.7,115.7*,2.8,4.7,nt
COc1cccc(-c2ccc([C@@H]3[C@@H](CO)N4C(=O)CN(C(=O)C5CC5)C[C@@H]34)cc2)c1,-2.0,33.0,5.9,-0.3,nt
CC(C)NC(=O)N(C)C[C@@H]1OCCCC[C@H](C)Oc2ccc(NC(=O)c3ccncc3)cc2C(=O)N([C@@H](C)CO)C[C@H]1C,5.3,-5.4,8.3,0.9,nt
C[C@H]1CCCCO[C@@H](CN(C)Cc2ccc3c(c2)OCO3)[C@@H](C)CN([C@@H](C)CO)C(=O)c2cc(NS(=O)(=O)c3ccc(Cl)cc3)ccc2O1,17.2,-3.3,2.4,6.9,nt
SMILES,AF4-AF9 inh,S100A4 MyoIIA,DENV2 CPE rescue,SIRT5 inh,CaV13 FRET inh
CCCn1c(N)c(C(=O)CN(C)CC(=O)Nc2cc(C)ccc2C)c(=O)[nH]c1=O,0.1,-3.6,51.1*,-6.7,-15.7
CCCC#Cc1cnc2c(c1)C(=O)N([C@H](C)CO)C[C@@H](C)[C@H](CN(C)C(=O)Nc1ccccc1F)O2,-0.3,5.6,-2.3,-4.1,nt
C[C@H]1CN([C@@H](C)CO)S(=O)(=O)c2ccc(-c3cncnc3)cc2O[C@@H]1CN(C)C(=O)NC1CCCC1,-2.4,18.6,3.2,2.0,nt
COc1ccc(S(=O)(=O)N(C)C[C@@H]2OCCCC[C@H](C)Oc3ccc(NC(=O)Nc4ccc(F)cc4)cc3C(=O)N([C@H](C)CO)C[C@H]2C)cc1,2.3,-2.5,-2.5,16.8*,nt
COC(=O)[C@@]12C[C@@H](CC(=O)NCc3ccccc3)C(=O)N(Cc3ccccc3)C1=CCC(C)(C)C2,nt,4.3,-15.9,35.6*,-17.2
C[C@@H](NC(=O)C[C@@H]1C[C@@H]2c3cc(NC(=O)c4ccc5c(c4)OCO5)ccc3O[C@@H]2[C@H](CO)O1)c1ccccc1,-2.9,3.7,4.9,15.4*,nt
COc1ccc(S(=O)(=O)N(C)C[C@@H]2Oc3ccc(NS(=O)(=O)c4ccc(F)cc4)cc3CC(=O)N([C@@H](C)CO)C[C@@H]2C)cc1,0.3,-2.9,1.3,7.7,nt
C[C@@H]1CCCCO[C@@H](CN(C)C(=O)C2CCCCC2)[C@@H](C)CN([C@H](C)CO)C(=O)c2cc(NC(=O)CCCCCC(=O)Nc3ccccc3N)ccc2O1,-2.8,102.9*,-0.6,6.4,nt
CC(C)C[C@H](NS(=O)(=O)c1ccc(F)cc1F)C(=O)N1CCC[C@H]1C(=O)NCc1ccccc1,nt,20.6,-0.8,23.5*,-2.1
C[C@H]1CN([C@@H](C)CO)C(=O)c2cc(-c3ccc(C#N)cc3)cnc2O[C@@H]1CN(C)C(=O)Nc1ccc(F)cc1,-0.5,4.2,-2.9,-11.3,nt
O=S(=O)(c1ccccc1)N1CCCCN2[C@@H](CO)[C@H](c3ccc(C#CC4CCCC4)cc3)[C@@H]2C1,4.4,-3.4,7.9,6.5,nt

# Screening data from PubChem.
